The source of these data is ChEMBL document CHEMBL4477177, “Antituberculosis Activity of a Naturally Occurring Flavonoid, Isorhamnetin” (J Nat Prod, 2016).

Converted amounts (≈) assume the structure as drawn. The source made the active and inactive calls. The calls are words filed in the database; no cut-off is given here. A value given as a limit tells only on which side of the number the result lay.

Series [1] concerns Mycobacterium tuberculosis. The series is described as follows: Antitubercular activity against Mycobacterium tuberculosis H37Rv P887 incubated for 1 to 9 days by inverted microscopic analysis. The class given is functional. The essentials:
(§1)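 Bacteria immobilised in 0.5% agarose within microfluidic channels of a 96-well chip. Compound (0–632 μM; rifampicin 0–19.4 μM) supplied in Middlebrook 7H9 with 10% OADC and allowed to diffuse in. Incubated at 37 °C; channel boundary imaged by inverted microscopy (40×) at 1, 3, 5, 7 and 9 days. MIC90 taken as lowest concentration giving 90% growth inhibition. Triplicate.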

For series [2], the system named is Mycobacterium tuberculosis. The series is described as follows: Antitubercular activity against MDR Mycobacterium tuberculosis M22 incubated for 1 to 9 days by inverted microscopic analysis. The class given is functional. Put shortly: as §1
Series [3] relates to Mycobacterium tuberculosis. The series is described as follows: Antitubercular activity against MDR Mycobacterium tuberculosis X23 incubated for 1 to 9 days by inverted microscopic analysis. The class given is functional.
Series [4] relates to Mycobacterium tuberculosis. The series is described as follows: Antitubercular activity against XDR Mycobacterium tuberculosis X24 incubated for 1 to 9 days by inverted microscopic analysis. The class given is functional. The essentials: as §1
Series [5] deals with Mycobacterium tuberculosis. The series is described as follows: Antitubercular activity against XDR Mycobacterium tuberculosis X59 incubated for 1 to 9 days by inverted microscopic analysis. The class given is functional. The essentials:
as §1

Series [6] is described as follows: Lipophilicity, logP of the compound. The class given is physicochemical. To be noted: octanol/water.
For series [7], the target named is Mitogen-activated protein kinase 3 (Homo sapiens) (UniProt P27361). The series is described as follows: Binding affinity to human ERK1 expressed in Escherichia coli BL21 by fluorescence quenching based spectrofluorometric analysis. Put shortly: (§2)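 C-terminally His6-tagged ERK1 or p38 MAPK expressed in E. coli and purified. Protein at 10 μM in 50 mM sodium phosphate, 100 mM NaCl, pH 8.0, titrated with ligand to 1:10 protein:ligand. Excitation 290 nm, emission 290–500 nm. Binding constant K derived from fluorescence quenching.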
Chain of Mitogen-activated protein kinase 3 (Homo sapiens) (P27361 whole entry): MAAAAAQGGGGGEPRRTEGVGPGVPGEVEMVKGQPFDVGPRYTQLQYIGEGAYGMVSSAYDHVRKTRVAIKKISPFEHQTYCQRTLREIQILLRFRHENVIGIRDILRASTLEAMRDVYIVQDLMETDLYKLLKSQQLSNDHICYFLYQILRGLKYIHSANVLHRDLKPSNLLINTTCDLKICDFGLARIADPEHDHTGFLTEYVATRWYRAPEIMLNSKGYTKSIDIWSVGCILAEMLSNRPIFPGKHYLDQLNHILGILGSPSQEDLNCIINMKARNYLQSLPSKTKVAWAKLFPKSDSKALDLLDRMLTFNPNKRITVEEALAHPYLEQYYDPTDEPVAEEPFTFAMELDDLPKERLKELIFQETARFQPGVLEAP

Series [8] has as its target MAP kinase p38 (Homo sapiens) (UniProt O15264+Q15759+Q16539+P53778). The series is described as follows: Binding affinity to human C-terminally His-tagged p38 expressed in Escherichia coli BL21 by fluorescence quenching based spectrofluorometric analysis. Put shortly: as §2
A short description of series [9]: Cytotoxicity against human HaCaT cells assessed as cell survival rate at 16 uM after 24 hrs by MTT assay. The class given is cell-based. The conditions noted are these: read-out: Survival. Put shortly: (§3)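 Cells treated for 24 h with test agent (0–400 μM) or rifampicin (0–16 μM), then MTT assay. Survival taken as A570 of treated cells over A570 of untreated cells, as a percentage. Average of triplicates from three independent experiments.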

Series [10] is described as follows: Cytotoxicity against mouse NIH/3T3 cells assessed as cell survival rate at 16 uM after 24 hrs by MTT assay. The class given is cell-based, NIH3T3. To be noted: read-out: Survival. The essentials: as §3
Series [11] in a line: Cytotoxicity against human MRC5 cells assessed as cell survival rate at 16 uM after 24 hrs by MTT assay. The class given is cell-based. To be noted: read-out: Survival. The essentials: as §3
Series [12] deals with Mycobacterium tuberculosis. The series is described as follows: Antitubercular activity against Mycobacterium tuberculosis H37Rv ATCC 27294 incubated for 7 days by resazurin assay. The class given is functional. To be noted: H37Rv ATCC 27294, 168 h.

Take `COc1ccc(-c2oc3cc(O)cc(O)c3c(=O)c2O)cc1O` [TAMARIXETIN]: the MIC90 in [1] is 632 µM (≈ 200 µg/mL); in series [2], 632 µM (≈ 200 µg/mL); in series [3], 632 µM (≈ 200 µg/mL); in [4], more than 632 µM; in [5], more than 632 µM. Also, the logP in series [6] was 1.86. The K is 6.31 ×10⁴ /M in [7] and 4.64 ×10⁴ /M in series [8].
Compound `CO[C@H]1/C=C/O[C@@]2(C)Oc3c(C)c(O)c4c(O)c(c(/C=N/N5CCN(C)CC5)c(O)c4c3C2=O)NC(=O)/C(C)=C\C=C\[C@H](C)[C@H](O)[C@@H](C)[C@@H](O)[C@@H](C)[C@H](OC(C)=O)[C@@H]1C` [RIFAMPIN] gave an MIC90 in [1] of 0.61 µM (≈ 0.502 µg/mL). Besides, the MIC90 result in [3], in [4] and in series [5] was “inactive” throughout. Also, the results for the viability at 24 h, 16 µM in series [9], in [10] and in [11] were 55%, 62% and 53%, respectively.
`O=c1cc(-c2ccc(O)c(O)c2)oc2cc(O)cc(O)c12` [LUTEOLIN] had an MIC in [12] of 827 µM (≈ 237 µg/mL).
